ChEMBL document CHEMBL1126988, “Quinolone antibacterials containing the new 7-[3-(1-aminoethyl)-1- pyrrolidinyl] side chain: the effects of the 1-aminoethyl moiety and its stereochemical configurations on potency and in vivo efficacy” (J Med Chem, 1993)
In brackets after ≈: the same amount, converted by molar mass.

Experiments:
Escherichia coli [1] = experiment: Antibacterial activity against Escherichia coli Vogel after oral administration in mouse; assay type: functional; conditions: Escherichia coli, po; read-out: PD50
Enterobacter cloacae = experiment: Minimum inhibitory concentration in vitro against Enterobacter cloacae MA 2646; assay type: functional
Enterococcus faecalis = experiment: Minimum inhibitory concentration was evaluated in vitro against Enterococcus faecalis MGH-2; assay type: functional
Procedure, shortened: (§1)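 Standard microtitration broth assay against a panel of 10 Gram-positive and Gram-negative organisms. MIC read in µg/mL and averaged over multiple experiments.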

Klebsiella pneumoniae = experiment: Minimum inhibitory concentration was evaluated in vitro against Klebsiella pneumoniae MGH2; assay type: functional; procedure, shortened: as §1
Staphylococcus aureus [2] = experiment: Minimum inhibitory concentration was evaluated in vitro against Staphylococcus aureus H 228; assay type: functional; procedure, shortened: as §1
Staphylococcus aureus [3] = experiment: Minimum inhibitory concentration was evaluated in vitro against Staphylococcus aureus UC 76; assay type: functional; procedure, shortened: as §1
Streptococcus pyogenes [4] = experiment: Minimum inhibitory concentration was evaluated in vitro against Streptococcus pyogenes C 203; assay type: functional; procedure, shortened: as §1
DNA gyrase = DNA gyrase (Escherichia coli, UniProt P0AES4+P0AES6); experiment: Inhibition against DNA gyrase; assay type: protein-complex assay
Escherichia coli [5] = experiment: Antibacterial activity in vitro against Escherichia coli Vogel; assay type: functional; procedure, shortened: as §1
Escherichia coli [6] = experiment: Antibacterial activity against Escherichia coli Vogel after subcutaneous administration in mouse; assay type: functional; conditions: Escherichia coli, sc; read-out: PD50
Providencia rettgeri = experiment: Minimum inhibitory concentration was evaluated in vitro against Providencia rettgeri M1771; assay type: functional; procedure, shortened: as §1
Pseudomonas aeruginosa = experiment: Minimum inhibitory concentration was evaluated in vitro against Pseudomonas aeruginosa UI-18; assay type: functional; procedure, shortened: as §1
Streptococcus pneumoniae = experiment: Minimum inhibitory concentration was evaluated in vitro against Streptococcus pneumoniae SV-1; assay type: functional; procedure, shortened: as §1
Streptococcus pyogenes [7] = experiment: Antibacterial activity measured as mouse protection against Streptococcus pyogenes C 203 after subcutaneous administration; assay type: functional; conditions: for ED50: Streptococcus pyogenes, C 203, sc, read-out: PD50
Streptococcus pyogenes [8] = experiment: Compounds were evaluated in vivo for antibacterial activity for mouse protection against Streptococcus pyogenes C 203 after oral administration; assay type: functional; conditions: for ED50: Streptococcus pyogenes, C 203, po, read-out: PD50
Mus musculus = species: Mus musculus; experiment: Compounds were evaluated for phototoxicity no-effect dose in mouse; assay type: functional
Procedure, shortened: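 Depilated female CD-1 mice, five per dose plus controls. Animals are dosed orally and then exposed daily to UV-A (320–400 nm) for 3 h, for up to 4 days or until a definite positive response. Redness or erythema relative to controls, read 24 h after irradiation, counts as positive. Reported as the highest dose with no effect (mg/kg).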

[9] = Clonogenic cytotoxicity against hamster V-79 cells; assay type: functional, Cricetulus griseus, V79
Procedure, shortened: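 Chinese hamster V-79 cells grown overnight, then drug-treated for 3 h at 37 °C. Medium is replaced with fresh medium and cells are incubated 5 days to allow colony formation. IC50 (µg/mL) is the concentration inhibiting colony formation by 50% relative to control.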

[10] = Enterobacter cloacae, read-out: MIC
[11] = Enterococcus faecalis, read-out: MIC
[12] = Klebsiella pneumoniae, read-out: MIC
[13] = Staphylococcus aureus, read-out: MIC
[14] = Streptococcus pyogenes, read-out: MIC
[15] = Escherichia coli, read-out: MIC
[16] = Providencia rettgeri, read-out: MIC
[17] = Pseudomonas aeruginosa, read-out: MIC
[18] = Streptococcus pneumoniae, read-out: MIC

SMILES | ED50 (Escherichia coli [1]) [mg/kg] | MIC (Enterobacter cloacae; [10]) [µg/mL] | MIC (Enterococcus faecalis; [11]) [µg/mL] | MIC (Klebsiella pneumoniae; [12]) [µg/mL] | MIC (Staphylococcus aureus [2]; [13]) [µg/mL] | MIC (Staphylococcus aureus [3]; [13]) [µg/mL] | MIC (Streptococcus pyogenes [4]; [14]) [µg/mL] | IC50 (DNA gyrase) [µM] | ED50 (Escherichia coli [6]) [mg/kg] | MIC (Escherichia coli [5]; [15]) [µg/mL] | Dose (Mus musculus) [mg/kg] | MIC (Providencia rettgeri; [16]) [µg/mL] | MIC (Pseudomonas aeruginosa; [17]) [µg/mL] | MIC (Streptococcus pneumoniae; [18]) [µg/mL] | ED50 (Streptococcus pyogenes [7]) [mg/kg] | Cytotoxicity [9] [µg/mL] | ED50 (Streptococcus pyogenes [8]) [mg/kg] | other results
NC1CCN(c2cc3c(cc2F)c(=O)c(C(=O)O)cn3C2CC2)C1 (stereo not given) | 3 | 0.025 (≈ 0.0754 µM) | 0.1 (≈ 0.302 µM) | 0.05 (≈ 0.151 µM) | 0.2 (≈ 0.604 µM) | 0.025 (≈ 0.0754 µM) | 0.1 (≈ 0.302 µM) | 0.754 | – | – | – | – | – | – | – | – | – | –
C[C@@H](N)[C@H]1CCN(c2cc3c(cc2F)c(=O)c(C(=O)O)cn3C2CC2)C1 (racemic) | 47 | – | – | – | – | 0.025 (≈ 0.0696 µM) | – | 1.39 | 1 | – | – | – | – | – | – | – | – | MIC (Escherichia coli [5]): 0.05 µg/mL (≈ 0.139 µM); MIC (Enterobacter cloacae): 0.05 µg/mL (≈ 0.139 µM); MIC (Enterococcus faecalis): 0.025 µg/mL (≈ 0.0696 µM); MIC (Klebsiella pneumoniae): 0.1 µg/mL (≈ 0.278 µM); MIC (Providencia rettgeri): 0.2 µg/mL (≈ 0.556 µM); MIC (Pseudomonas aeruginosa): 0.4 µg/mL (≈ 1.11 µM); MIC (Staphylococcus aureus [2]): 0.05 µg/mL (≈ 0.139 µM); MIC (Streptococcus pneumoniae): 0.013 µg/mL (≈ 0.0362 µM); PD50 (Streptococcus pyogenes [7]): 1 mg/kg; PD50 (Streptococcus pyogenes [8]): 11 mg/kg; MIC (Streptococcus pyogenes [4]): 0.003 µg/mL (≈ 0.00835 µM)
Nc1c(F)c(N2CCC(N)C2)cc2c1c(=O)c(C(=O)O)cn2C1CC1 (stereo not given) | 8 | 0.013 (≈ 0.0375 µM) | 0.1 (≈ 0.289 µM) | 0.025 (≈ 0.0722 µM) | 0.1 (≈ 0.289 µM) | 0.025 (≈ 0.0722 µM) | 0.05 (≈ 0.144 µM) | – | 1 | 0.013 (≈ 0.0375 µM) | >300 | 0.1 (≈ 0.289 µM) | 0.4 (≈ 1.15 µM) | 0.025 (≈ 0.0722 µM) | 6 | 12 | 110 | –
CC1(CN)CCN(c2cc3c(cc2F)c(=O)c(C(=O)O)cn3C2CC2)C1 (stereo not given) | 43 | – | – | – | 0.1 (≈ 0.278 µM) | 0.013 (≈ 0.0362 µM) | – | 2.78 | 3 | – | – | 0.8 (≈ 2.23 µM) | – | – | 3 | – | 31 | –
CC1(CN)CCN(c2nc3c(cc2F)c(=O)c(C(=O)O)cn3C2CC2)C1 (stereo not given) | 10 | 0.1 (≈ 0.277 µM) | 0.05 (≈ 0.139 µM) | 0.1 (≈ 0.277 µM) | 0.025 (≈ 0.0694 µM) | 0.006 (≈ 0.0166 µM) | 0.05 (≈ 0.139 µM) | 13.9 | 2 | 0.2 (≈ 0.555 µM) | – | 0.4 (≈ 1.11 µM) | 0.8 (≈ 2.22 µM) | 0.025 (≈ 0.0694 µM) | 2 | – | 6 | –
CCn1cc(C(=O)O)c(=O)c2cc(F)c(N3CC[C@H]([C@@H](C)N)C3)c(F)c21 (mixture of isomers) | 3 | 0.05 | 0.013 | 0.1 | 0.025 | 0.006 | 0.003 | – | 1 | 0.05 | <10 | 0.2 | 0.8 | 0.003 | 0.4 | 9.8 | 1 | –
Nc1c(F)c(N2CCC(N)C2)c(F)c2c1c(=O)c(C(=O)O)cn2C1CC1 (stereo not given) | 1 | 0.013 (≈ 0.0357 µM) | 0.025 (≈ 0.0686 µM) | 0.006 (≈ 0.0165 µM) | 0.013 (≈ 0.0357 µM) | 0.006 (≈ 0.0165 µM) | 0.025 (≈ 0.0686 µM) | – | 0.3 | 0.006 (≈ 0.0165 µM) | 55 | 0.025 (≈ 0.0686 µM) | 0.05 (≈ 0.137 µM) | 0.006 (≈ 0.0165 µM) | 8 | 15 | 28 | –
C[C@@H](N)[C@H]1CCN(c2cc3c(cc2F)c(=O)c(C(=O)O)cn3C2CC2)C1 | – | – | – | – | – | – | – | 20.9 | – | – | – | – | – | – | – | – | – | MIC (Escherichia coli [5]): 0.2 µg/mL (≈ 0.556 µM); MIC (Enterobacter cloacae): 0.2 µg/mL (≈ 0.556 µM); MIC (Enterococcus faecalis): 0.2 µg/mL (≈ 0.556 µM); MIC (Klebsiella pneumoniae): 0.4 µg/mL (≈ 1.11 µM); MIC (Providencia rettgeri): 0.8 µg/mL (≈ 2.23 µM); MIC (Pseudomonas aeruginosa): 1.6 µg/mL (≈ 4.45 µM); MIC (Staphylococcus aureus [2]): 0.4 µg/mL (≈ 1.11 µM); MIC (Staphylococcus aureus [3]): 0.05 µg/mL (≈ 0.139 µM); MIC (Streptococcus pneumoniae): 0.1 µg/mL (≈ 0.278 µM); PD50 (Streptococcus pyogenes [7]): 3 mg/kg; PD50 (Streptococcus pyogenes [8]): >100 mg/kg; MIC (Streptococcus pyogenes [4]): 0.1 µg/mL (≈ 0.278 µM)
C[C@H](N)[C@H]1CCN(c2cc3c(cc2F)c(=O)c(C(=O)O)cn3C2CC2)C1 | – | 0.2 (≈ 0.556 µM) | 0.4 (≈ 1.11 µM) | 0.4 (≈ 1.11 µM) | 0.8 (≈ 2.23 µM) | 0.1 (≈ 0.278 µM) | 0.1 (≈ 0.278 µM) | 20.9 | – | 0.2 (≈ 0.556 µM) | – | 0.8 (≈ 2.23 µM) | 1.6 (≈ 4.45 µM) | 0.2 (≈ 0.556 µM) | 12 | – | > 100 | –
